Source: PubChem BioAssay (several laboratories)
T cell modulator – modulators of CD8 T cell-vesicle binding, primary screen, mouse 2C CD8+ T cells, flow cytometry | 2C CD8+ T cell-vesicle binding; stronger effect = lower value | response (vesicle binding), % at 7 µM | 0.068% of 330,000 active | AID 2052, 2009;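 active = response, share of CD8 T cells binding vesicles, and their 90th percentile fluorescence all below set limits, cut at about 80% in these data, passing the limit was not always enough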;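 note: values below 100% mean blocked vesicle binding to the CD8+ T cells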
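material = purified 2C TCR transgenic mouse naive CD8+ T cells | controls = Unloaded micro-vesicles (low), QL9 vesicles with 0.7% DMSO (high) | detection = cytometric PE anti-B7-1 and Alexa647 anti-CD8 signals after 1% paraformaldehyde fixation | incubation = binding step 1.5 h, 37 °C, antibody labelling 20 min, ice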
EP2 modulator – EP2 receptor modulators, cAMP readout, primary screen, cell-based, HTRF cAMP, PGE2 stimulation; Prostaglandin E2 receptor EP2 subtype (Homo sapiens), P43116; EP2-expressing cells, cAMP HTRF FRET, PGE2 co-stimulation; induction, % at 25 µM; 0.83% of 260,000 active;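 active = compounds whose cAMP rise, as percent of the full-agonist control response, exceeds 60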;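 note: rat C6 glioma line stably carrying human EP2 under a CMV promoter; the protocol text gives 20 µM as final concentration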
Target sequence (P43116 whole entry, looked up): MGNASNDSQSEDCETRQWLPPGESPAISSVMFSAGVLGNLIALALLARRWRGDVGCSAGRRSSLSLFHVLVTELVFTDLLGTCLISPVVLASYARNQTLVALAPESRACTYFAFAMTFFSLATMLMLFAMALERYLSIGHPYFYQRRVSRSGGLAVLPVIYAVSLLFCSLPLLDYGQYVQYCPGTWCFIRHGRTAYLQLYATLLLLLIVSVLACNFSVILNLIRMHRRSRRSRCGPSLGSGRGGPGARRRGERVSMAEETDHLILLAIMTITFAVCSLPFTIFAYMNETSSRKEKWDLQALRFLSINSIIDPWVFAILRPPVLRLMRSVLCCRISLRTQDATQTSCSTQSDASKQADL
MC4R antag cAMP – MC4R antagonists of cAMP signaling, primary screen, cell-based, TR-FRET, antagonist arm of biased-ligand search; Melanocortin receptor 4 (Homo sapiens), P32245; MC4R-expressing cells, MTII-stimulated cAMP, LANCE TR-FRET; inhibition, % at 6.5 µM; 0.48% of 360,000 active; AID 540295, 2011;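 active = inhibition above its plate's cutoff, the mean of tested wells on that plate plus 3 SD, cut at about 29% in these data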
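System – human MC4R-expressing U2OS cells · Also added – Melanotan II · Dosing – one concentration, 6.5 µM nominal · Timing – 30-min compound, 1-h challenge, 1-h detection, room temperature · Measured by – Eu-cAMP/anti-cAMP TR-FRET, emission 671 nm · Replicates – singlicate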
Granule exo inh – LAMP-1 surface exposure blockers, TALL-104 cells – cell-based, flow cytometry, MLPCN library, primary screen; inhibition, % at 10 µM; AID 651702, 2012; 0.66% of 360,000 active; TALL-104 LAMP-1 surface exposure; cells stimulated with thapsigargin and PMA;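 active = inhibition above about 55%, limit read from the data; inconclusive = no clear call, values can overlap the other calls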
MC4R barr agon – MC4R agonists recruiting beta-arrestin, primary screen, cell-based, luminescence, agonist arm of biased-ligand search | Melanocortin receptor 4 (Homo sapiens), P32245 | U2OS MC4R beta-arrestin complementation; percent of melanotan II response, DMSO zero | activation, % at 8.9 µM | 0.98% of 360,000 active | AID 540308, 2011;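 active = activation above a per-plate cutoff, the mean activation of sample wells on that plate plus 3 SD, cut at about 8% in these data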
PGE2 EP2 inh – human EP2 receptor antagonists, primary screen, TR-FRET cAMP, C6 glioma cells; AID 1422, 2008; inhibition, % at 25 µM; 0.52% of 260,000 active; Prostaglandin E2 receptor EP2 subtype (Homo sapiens), P43116; C6 glioma cells expressing human EP2; cells stimulated with saturating PGE2;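 active = percent inhibition above 40 after rounding to a whole number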;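 note: rat C6 glioma host cells with rolipram phosphodiesterase inhibitor present; the protocol text gives 20 µM as final concentration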
Hits are given with their value; . = inactive; ? = inconclusive; / = no result shown; ! = a repeat was not active. This is a sample that favours compounds with a hit; in the whole collection about 2.6% have one here.

SMILES	T cell modulator	EP2 modulator	MC4R antag cAMP	Granule exo inh	MC4R barr agon	PGE2 EP2 inh
NS(=O)(=O)c1ccc(-c2ccc(C=C3C(=O)NC(=O)NC3=O)o2)cc1	.	/	.	.	.	/
C[C@]12CC[C@H]3[C@@H](CC[C@]4(O)C[C@@H](O)CC[C@]34C=O)[C@@]1(O)CC[C@@H]2C1=CC(=O)OC1	.	/	.	.	27.3	/
CCCCC[CH2][Hg][n+]1c[nH]c2nc(N)[nH]c(=S)c21	/	.	/	/	/	99.9
c1ccc(-c2cc(-c3ccccc3)[n+](-c3ccccc3)c(-c3ccccc3)c2)cc1	.	.	.	?	.	64.0
O=[N+]([O-])c1cc(-c2ccc([As](=O)(O)O)cc2)ccc1[As](=O)(O)O	.	.	/	/	/	46.9!
OC1(c2ccc(F)cc2)CC2CCC(C1)N2Cc1nnnn1Cc1ccccc1 (configuration not stated)	/	.	/	/	/	/
CCOC(=O)[C@]12Cc3cc(Cl)ccc3[C@H]1N(Cc1ccccc1)C(=O)c1cc(OC)ccc12	/	/	/	.	/	/
CC(Cc1ccccc1)NC(=O)c1ccc(N)cc1 (configuration not stated)	.	/	.	.	.	/
O=C(CN1C2CCC1CC(O)(c1cccnc1)C2)Nc1ccc2c(c1)OCO2 (configuration not stated)	.	.	.	.	.	.
N#CC1c2ccccc2-n2nncc2CN1Cc1cc(Cl)cc(Cl)c1 (configuration not stated)	/	/	.	.	.	/
CC1=C2C(=O)[C@H]3[C@@H](CC=C4C[C@@H](O)CC[C@@]43C)[C@@H]2CC[C@@]12O[C@@H]1C[C@H](C)CN[C@H]1[C@@H]2C	/	.	/	/	/	41.0
O=[N+]([O-])c1cc([As](=O)(O)c2ccc(O)c([N+](=O)[O-])c2)ccc1O	.	.	.	.	.	.
CC(=O)OC1CC(OC2C(O)CC(OC3C(O)CC(OC4CCC5(C)C(CCC6C5CCC5(C)C(C7=CC(=O)OC7)C(O)CC65O)C4)OC3C)OC2C)OC(C)C1OC1OC(CO)C(O)C(O)C1O (configuration not stated)	/	/	.	.	15.3	/
O=P(O)(OP(=O)(O)c1ccccc1)c1ccccc1 (tested in a mixture with another compound)	/	.	/	/	/	48.5
CC1CCN(C(=O)C(C)Cl)CC1 (configuration not stated)	.	.	.	.	.	.
CC1OC(OC2C(O)CC(OC3C(O)CC(OC4CCC5(C)C(CCC6C5CCC5(C)C(C7=CC(=O)OC7)C(O)CC65O)C4)OC3C)OC2C)CC(O)C1O (configuration not stated)	/	/	.	.	26.6	/
CCCCCc1nc2c(c(=O)c3ccccc3n2C)c(=O)n1C1CCCCCC1	.	.	.	.	.	121.2
O=C1NC(=S)N(c2ccccc2F)C(=O)/C1=C\c1cccs1	.	.	.	75.7	.	.
C=CCSc1nc2ccccc2c(=O)n1-c1ccccc1C	/	78.1	/	/	/	.
O=C(O)c1cc(N=Nc2ccc([As](=O)(O)O)cc2)ccc1O	/	.	/	/	/	43.4
Cc1cc[c]([Sb]2[O][C@H]([C@H](O)[C@H](O)C(=O)O)[C@@H](CO)[O]2)cc1	/	.	/	/	/	48.6
CC[C@@H]1[C@@H]2Cc3ccc(O)cc3[C@@]1(CC)CCN2C	/	.	/	/	/	51.7
CC12CCC3C(CCC4(O)CC(O)CCC34C=O)C1(O)CCC2C1=CC(=O)OC1 (configuration not stated)	/	/	.	.	21.2	/
CC(=O)OC1CC2(O)C3CCC4CC(O)CCC4(C)C3CCC2(C)C1C1=CC(=O)OC1 (configuration not stated)	/	/	.	.	17.4	/
Cc1c([C@@H](C)[C@H]2NC[C@H](C)C[C@@H]2O)ccc2c1C[C@@H]1[C@@H]2CC=C2C[C@@H](O)CC[C@@]21C	/	.	/	/	/	43.0
SMILES	T cell modulator	EP2 modulator	MC4R antag cAMP	Granule exo inh	MC4R barr agon	PGE2 EP2 inh
Cc1ccccc1CN1CCN(C(=O)Cc2ccccc2)CC1	.	.	.	.	.	.
NP(=O)(Nc1ccccc1)Nc1ccccc1	/	/	.	.	.	/
COc1ccc(CN2CCCC(C(=O)c3cccc(Cl)c3)C2)cc1 (configuration not stated)	.	/	.	.	9.0	/
CCOC(=O)CNC(=O)N1Cc2ccccc2-n2nncc2C1	/	/	.	.	.	/
Fc1cccc(CNCCc2c[nH]c3ccccc23)c1	.	/	.	.	.	/
c1ccc2c(CNC3CCCCCC3)c[nH]c2c1	.	.	.	.	.	.
CCOc1ccc(N2C(=O)/C(=C\c3cccs3)C(=O)NC2=S)cc1	.	.	/	/	/	.
COC(=O)[C@]1(C)CC[C@]2(C)CC[C@]3(C)C4=CC=C5C(=CC(=O)C(O)=C5C)[C@]4(C)CC[C@@]3(C)[C@@H]2C1	/	.	/	/	/	.
O=C1NC(=S)NC(=O)C1=Cc1cccc2cc3ccccc3cc12	/	.	.	.	.	97.7!
CN1CCc2cc(O)cc3c2[C@H]1Cc1ccc(O)c(O)c1-3	.	.	.	60.0	.	102.4!
Fc1cccc(C2NCc3ccccc3-n3cccc32)c1 (configuration not stated)	.	/	.	.	.	/
CC(=O)c1cn(CCCOc2ccccc2)c2ccccc12	.	.	.	.	.	.
COC(=O)C1=C(c2ccccc2OCc2ccccc2)C[C@@H]2CC[C@H]1N2C(=O)NCc1ccc(Br)cc1	.	/	.	.	.	/
CCCCCc1nc2ccccc2c(=O)n1-c1ccccc1[N+](=O)[O-]	.	.	.	.	.	.
CCCCOC(=O)COc1cc(C)cc2oc(=O)c3c(c12)CCC3	.	.	.	.	.	.
